ChEMBL document CHEMBL1255474, “Impact of different carbapenems and regimens of administration on resistance emergence for three isogenic Pseudomonas aeruginosa strains with differing mechanisms of resistance” (2010)
In brackets after ≈: the same amount, converted by molar mass. Activity calls are given as the source filed them. The rule behind the calls is not given here.

What was measured:
Pseudomonas aeruginosa [1] = assay: Antimicrobial activity against oprD-deficient Pseudomonas aeruginosa PAO1 in hollow fiber system based pharmacokinetic-pharmacodynamic model assessed as reduction in bacterial count at 1 g administered at 4 hrs infusion regimen by time-kill assay; format: functional
Outline: (§1)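 Hollow-fiber PK/PD model at 35°C, humidified. 15 ml late-log Mueller-Hinton II culture (circa 1 × 10^8 CFU/ml) per cartridge. Drug injected into the central reservoir by 0.5–4 h infusion every 6 or 8 h, run for 10 days. Samples taken at 0, 0.17, 1, 2, 3, 4, 6, 8 and 10 days, centrifuged and resuspended in saline to limit carryover. Counted on drug-free Mueller-Hinton II agar after 24 h at 35°C. Cell kill taken from counts at 24 h of exposure.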

Pseudomonas aeruginosa [2] = assay: Antimicrobial activity against oprD-deficient Pseudomonas aeruginosa PAO1 by broth macrodilution method; format: functional
Pseudomonas aeruginosa [3] = assay: Antimicrobial activity against Pseudomonas aeruginosa PAO1 expressing derepressed chromosomal AmpC mutant by broth macrodilution method; format: functional
Pseudomonas aeruginosa [4] = assay: Antimicrobial activity against wild type Pseudomonas aeruginosa PAO1 by broth macrodilution method; format: functional
Pseudomonas aeruginosa [5] = assay: Antimicrobial activity against oprD-deficient Pseudomonas aeruginosa PAO1 in hollow fiber system based pharmacokinetic-pharmacodynamic model assessed as reduction in bacterial count at 1 g administered at 4 hrs infusion regimen every 8 hrs by time-kill assay; format: functional, organism-based; outline: as §1
Pseudomonas aeruginosa [6] = assay: Antimicrobial activity against wild type Pseudomonas aeruginosa PAO1 in hollow fiber system based pharmacokinetic-pharmacodynamic model assessed as reduction in bacterial count at 1 g administered at 4 hrs infusion regimen every 8 hrs by time-kill assay; format: functional; outline: as §1
Pseudomonas aeruginosa [7] = assay: Antimicrobial activity against wild type Pseudomonas aeruginosa PAO1 in hollow fiber system based pharmacokinetic-pharmacodynamic model assessed as reduction in bacterial count at 500 mg administered at 4 hrs infusion regimen every 8 hrs by time-kill assay; format: functional; outline: as §1
Pseudomonas aeruginosa [8] = assay: Antimicrobial activity against wild type Pseudomonas aeruginosa PAO1 in hollow fiber system based pharmacokinetic-pharmacodynamic model assessed as reduction in bacterial count at 500 mg administered at 1 hr infusion regimen every 8 hrs by time-kill assay; format: functional; outline: as §1
Pseudomonas aeruginosa [9] = assay: Antimicrobial activity against oprD-deficient Pseudomonas aeruginosa PAO1 in hollow fiber system based pharmacokinetic-pharmacodynamic model assessed as reduction in bacterial count at 1 g administered at 1 hr infusion regimen every 8 hrs by time-kill assay; format: functional; outline: as §1
Pseudomonas aeruginosa [10] = assay: Antimicrobial activity against oprD-deficient Pseudomonas aeruginosa PAO1 in hollow fiber system based pharmacokinetic-pharmacodynamic model assessed as reduction in bacterial count at 500 mg administered at 1 hr infusion regimen every 8 hrs by time-kill assay; format: functional; outline: as §1

SMILES | log10CFU/ml (Pseudomonas aeruginosa [1]) | MIC (Pseudomonas aeruginosa [2]) [µg/mL] | MIC (Pseudomonas aeruginosa [3]) [µg/mL] | MIC (Pseudomonas aeruginosa [4]) [µg/mL] | Activity (Pseudomonas aeruginosa [5]) | log10CFU/ml (Pseudomonas aeruginosa [6]) | log10CFU/ml (Pseudomonas aeruginosa [7]) | log10CFU/ml (Pseudomonas aeruginosa [8]) | log10CFU/ml (Pseudomonas aeruginosa [9]) | log10CFU/ml (Pseudomonas aeruginosa [10])
C[C@@H](O)[C@H]1C(=O)N2C(C(=O)O)=C(S[C@@H]3CN[C@H](CNS(N)(=O)=O)C3)[C@H](C)[C@H]12 [DORIPENEM] | 4.24 | 2 (≈ 4.76 µM) | 2 (≈ 4.76 µM) | 1 (≈ 2.38 µM) | Active | 5.4 | 4.07 | 3.71 | 3.47 | 3.12
C[C@@H](O)[C@H]1C(=O)N2C(C(=O)O)=C(SCCNC=N)C[C@H]12 [IMIPENEM ANHYDROUS] |  | 16 (≈ 53.4 µM) | 2 (≈ 6.68 µM) | 2 (≈ 6.68 µM) |  |  |  |  |  | 
